Shown are actives, neighbours in structure and some others; about 2.2% of the full set was active somewhere.
Thrombin inh: inhibitors of human thrombin | P00734 | alpha-thrombin, Boc-VPR-AMC fluorogenic substrate cleavage | inhibition, % at 5 µM | hit rate 0.26% among 220,000 | AID 1046;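 active means inhibition at or above 40%; inactive means inhibition below 40%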;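 further: 0% = enzyme with no compound and 100% = wells without enzyme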
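System: Human alpha-thrombin protein | Medium: pH 7.5 Tris (50 mM) with NaCl 150 mM, Tween 20 0.05% | Times: Enzyme reaction carried out at room temperature | Detection: AMC fluorescence, 355/460 nm | Evaluation: Percent inhibition scaled between no-compound controls and no-enzyme blanks | Benchmarks: Enzyme without compound as high, wells lacking enzyme as low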
FXIIa inh 1536: inhibitors of human coagulation factor XIIa; hit rate 0.3% among 220,000; AID 800; inhibition, % at 5 µM; purified FXIIa, Boc-QGR-AMC fluorogenic substrate, 2 h; in the data active means inhibition above about 40%;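 further: 0% = enzyme with no compound and 100% = blank without enzyme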
Wee1 stabilizer: blocks degradation of human Wee1 kinase; hit rate 1.2% among 220,000; reporter increase, % at 5 µM; P30291; HeLa Luc-Wee1K328M stability, luciferase luminescence; 100% = proteasome inhibitor MG132 effect;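 active means activation above the mean of all tested compounds plus 3 SD, set per screening run, cut at about 8.8% in these data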;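 further: cells exposed to compound for 20 h before luminescence read; 0% = DMSO alone and 100% = MG132 at 30 µM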
FXIa inh: factor XIa (human) inhibition. purified FXIa, Boc-Glu-Ala-Arg-AMC fluorogenic substrate. P03951. inhibition, % at 5 µM. hit rate 0.14% among 220,000;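 active means inhibition of at least 40%; inactive means inhibition below 40%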;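 further: fluorescence of freed AMC excited at 355 nm; 0% = enzyme without compound and 100% = no enzyme blank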
KLK5 inh: inhibitors of human kallikrein 5. Q9Y337. recombinant hK5, fluorogenic AMC substrate cleavage. inhibition, % at 5 µM. hit rate 0.59% among 210,000. AID 873;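 active means inhibition of 40% or more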;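 further: 0% = enzyme controls without compound and 100% = no-enzyme blanks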
Target sequence (Q9Y337 67-293 limits assumed): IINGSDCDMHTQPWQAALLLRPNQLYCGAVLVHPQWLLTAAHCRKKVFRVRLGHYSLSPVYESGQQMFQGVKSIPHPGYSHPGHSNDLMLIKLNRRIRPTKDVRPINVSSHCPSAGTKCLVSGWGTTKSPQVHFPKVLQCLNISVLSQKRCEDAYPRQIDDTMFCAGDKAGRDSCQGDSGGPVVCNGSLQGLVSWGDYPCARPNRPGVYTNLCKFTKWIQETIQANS
Wee1 degr conf: confirmation of human Wee1 degradation inhibitors; shares compounds with Wee1 stabilizer; HeLa Luc-Wee1K328M degradation, luminescence; vehicle 0%, proteasome-blocked wells 100%; activation, % at 5 µM; hit rate 4% among 1,100; AID 1410; in the data active means activation above about 8.9%
Starred values were filed as active, the others as inactive; . = no result given.

SMILES	Thrombin inh	FXIIa inh 1536	Wee1 stabilizer	FXIa inh	KLK5 inh	Wee1 degr conf
COc1ccc(C2c3ccc(O)cc3Oc3ncn4nc(-c5ccccn5)nc4c32)cc1 (stereo not given)	-2	8	11*	1	1	0
CCCCCn1c(CN2CCCCC2C)nc2c1c(=O)n(C)c(=O)n2C (stereo not given)	-7	9	-3	0	23	.
CCC(O)(CC)C(=O)N=Nc1c(O)[nH]c2ccccc12	-7	14	11*	2	-5	2
O/N=C1\CCCc2c1nc(-c1ccccc1F)n2O	-4	7	3	-1	-1	.
S=C(NCc1ccco1)Nc1ccc(Oc2ccccc2)cc1	-7	-1	11*	-5	.	-1
COc1ccc(N2C(=O)C(CN3CCN(C)CC3)C2c2ccccc2)cc1 (stereo not given)	1	5	0	-5	-29	.
CSc1ncc(-c2ccc(Cl)cc2)[nH]1	-2	8	6	3	1	.
CCOC(=O)c1[nH]c2c(c1-c1ccccc1)C(=O)CC(c1ccc(OC)c(OC)c1)C2 (stereo not given)	-2	-2	20*	-2	-8	1
O=C(c1ccco1)n1nc(-c2ccccc2)nc1NCc1ccco1	15	-4	4	2	13	.
COc1cc(N/N=C(\C)c2ccc(N)cc2)nc(-c2ccccc2)n1	7	11	12*	2	-1	5
O=C1CC(N2CCN(Cc3ccccc3)CC2)C(=O)N1CCc1ccccc1 (stereo not given)	4	15	3	-6	-5	.
CC1CCN(CC(O)COc2cccc(F)c2)CC1 (stereo not given)	-8	10	14*	-2	-9	1
CC(C)(C)c1ccc(C(=O)Nc2ccc(F)cc2)s1	8	13	12*	2	10	7
Cc1cccc(NC(=S)NC(C)C(c2ccccc2)N2CCN(C)CC2)c1C (stereo not given)	3	10	1	0	10	.
Cc1ccc(-c2csc(N(C)C(=O)c3c(C)nn(-c4ccccc4)c3Cl)n2)cc1	-13	5	-1	-6	1	.
C#CCOCCOCCOCCNc1nc(N2CCN(C(=O)[C@H]([C@@H](C)CC)n3cc([C@@H](N)CC(C)C)nn3)CC2)nc(N2CCN(C(=O)[C@H](CCCCN)n3cc([C@@H](N)C(C)CC)nn3)CC2)n1 (stereo not given in full)	-4	4	15*	-2	-3	-1
O=C1CN(CC(=O)N2CCCCC2)c2ccccc2O1	-1	6	0	-4	-24	.
Cc1ccc(OCC(=O)N/N=C2/SCC(=O)N2Cc2ccco2)cc1	-3	8	12*	1	5	2
CN(Cc1c(F)cccc1Cl)C(=O)C1CC(=O)N(CCc2ccccc2)C1 (stereo not given)	-13	9	12*	-4	2	2
Cc1ccnc(N2C3CCC2CC(O)(c2ccccc2)C3)n1 (stereo not given)	-2	3	12*	-4	-7	0
COc1ccc(C(=O)NC(C)c2nnc(SCC(=O)Nc3nc(C)cs3)n2C)cc1 (stereo not given)	-7	40	4	14	-12	.
Cc1ccc(-n2nnc3c(=O)n(CC(=O)N4CCOCC4)cnc32)cc1	-7	7	12*	-3	-6	0
c1ccc(C2Nc3ccccc3-c3nc4ccccc4n32)cc1 (stereo not given)	-5	-9	15*	-2	-3	-3
Cc1ccc(S(=O)(=O)CCC(=O)OCC(=O)NC(N)=O)cc1	-1	4	14*	10	2	0
NC(=O)c1ccccc1N1CCCCC1	-3	1	-1	7	2	.
SMILES	Thrombin inh	FXIIa inh 1536	Wee1 stabilizer	FXIa inh	KLK5 inh	Wee1 degr conf
CCCc1c(O)nc(SCCN(CCC)CCC)[nH]c1=O	-3	-1	2	0	-10	.
C=CCn1c(SCC(=O)Nc2cc(C)ccc2OC)nnc1-c1ccco1	5	14	15*	5	-10	3
CCc1nnc(NC(=O)c2ccc(S(=O)(=O)N(CCOC)CCOC)cc2)o1	-2	7	5	-3	-23	.
COc1ccc(C(C(=O)Nc2ccc(C(C)C)cc2)N(Cc2ccco2)C(=O)CC2NC(=O)NC2=O)cc1 (stereo not given)	-1	4	16*	-2	-10	4
COc1ccc(C2c3ccc(O)cc3Oc3ncn(Cc4ccccc4)c(=N)c32)cc1OC (stereo not given)	9	9	19*	-3	0	0
COc1ccc(/C=C/c2cc(C(=O)O)c3ccccc3n2)cc1	-7	-2	-3	-5	-4	.
O=[N+]([O-])/C=C\c1ccc(N2CCCC2)c(F)c1	-7	7	16*	-5	-1	0
Cc1ccnc(N/N=C/c2ccccc2)n1	-12	7	17*	-1	-3	3
Cc1ccccc1OCCn1cc(C(=S)N2CCN(C)CC2)c2ccccc21	-3	11	13*	1	4	0
CCOC(=O)c1c(C)nc2sc3c(=O)n(-c4ccc(C(C)=O)cc4)cnc3c2c1-c1ccc(OC)cc1	17	5	0	0	-24	.
O=C(O)CS(=O)CC(=O)Nc1cccc(C(F)(F)F)c1 (stereo not given)	5	4	4	-5	-6	.
Cc1cc2nc(C)n(CCCNC(=O)Nc3ccc(F)cc3)c2cc1C	-6	-9	1	-4	-15	.
CCC(C)[C@H](NC(=O)OC(C)(C)C)C(=O)N/N=C/c1cccc2nccnc12 (stereo not given in full)	-9	-8	-1	-6	-21	.
CCOC(=O)CNC(=O)Nc1cccc(Cl)c1C	3	10	-1	0	-23	.
Fc1cccc(/C=N/Nc2nc3ccccc3[nH]2)c1	-7	1	11*	-2	-3	0
CC(SC1=NCCS1)C(=O)Nc1nnc(-c2ccc(Cl)cc2)s1 (stereo not given)	-1	-2	0	-6	-4	.
COc1ccccc1N1CCN(/N=C/C=C\c2ccco2)CC1	2	16	24*	6	6	2
CCCC(c1nnnn1Cc1cccs1)N1CCN(C2CCCC2)CC1 (stereo not given)	-4	8	-1	2	1	.
O=C(Cc1cnc2ncnn2c1)N1CCc2c([nH]c3ccccc23)C1c1ccccn1 (stereo not given)	-7	7	7	0	2	.
COc1cc2c(cc1OC)C(C)N(S(=O)(=O)c1cn(C)c(C)n1)CC2 (stereo not given)	-4	3	-4	-5	-10	.
COc1cc(OC)cc(C(=O)Nc2ccc(-c3nc4ccccc4o3)cc2)c1	2	-2	-1	6	-8	.
COc1ccc(NC(=O)[C@@H](NC(N)=O)C(C)C)cc1Cl	4	2	1	-2	-2	.
Cc1cc(NC(=O)NN2CCOCC2)nn1-c1c(Cl)cc(Cl)cc1Cl	0	5	-1	-9	4	.
CCS(=O)(=O)N1CCN(c2ccc([N+](=O)[O-])c(NCC3CCCO3)c2)CC1 (stereo not given)	-2	2	12*	-3	.	1
